Screening results (PubChem)
Sampled rows, rich in hits. Any-hit rate of the full collection: about 2.3%.
TRPC6 inh = mouse TRPC6 channel inhibitors, primary screen, cell-based, HEK293, membrane potential dye | Short transient receptor potential channel 6 (Mus musculus), Q61143 | ACh-evoked depolarization; stronger effect = lower value | B-score at 10 µM | 1.1% of 310,000 active | AID 2553, 2010;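 active = B-score under library mean minus 3 SD, initial fluorescence not abnormally high, positive integrated signal ratio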;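 note: B-score derived from integrated fluorescence ratio over the kinetic read; more negative B-score means stronger inhibition of depolarization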
TRPC6 activator = mouse TRPC6 channel activators, primary screen, cell-based, HEK293, membrane potential dye | B-score at 10 µM | HEK293-TRPC6 membrane potential dye fluorescence; stronger effect = higher value | 0.13% of 310,000 active | AID 2550, 2010;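 active = B-score of the integrated fluorescence ratio above library mean plus 3 SD, and starting fluorescence ratio within library mean plus 5 SD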;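 note: higher score means more depolarization so channel activation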
TRPC4 act = activators of mouse TRPC4 channel, primary screen, Fluo4 calcium, HEK293 TRPC4beta/mu-opioid cells. Short transient receptor potential channel 4 (Mus musculus), Q9QUQ5. Fluo4 calcium fluorescence; stronger effect = higher value. B-score at 10 µM. 0.49% of 310,000 active. AID 2237, 2010;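 active = B-score above 5 SD of library B-scores, and initial fluorescence ratio not above library mean plus 5 SD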;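 note: positive B-score marks a calcium rise read as TRPC4 activation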
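System: HEK293 cells stably co-expressing mouse TRPC4beta and mu-opioid receptor; Schedule: Fluo4 dye loading 45 min at room temperature, 110 s recording; Detection: Fluo4 fluorescence, kinetic; Evaluation: B-scored integrated calcium fluorescence ratio; Controls: buffer (low) and maximal DAMGO (high).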
TRPC4 block = inhibitors of mouse TRPC4 channel, primary screen, Fluo4 calcium, HEK293 TRPC4beta/mu-opioid cells. DAMGO-evoked Fluo4 calcium flux; stronger effect = lower value. B-score at 10 µM. 0.39% of 300,000 active. AID 2247, 2010;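 active = B-score over 3 SD under the library average, no early fluorescence shift, positive overall ratio signal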
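System: stable TRPC4beta/mu-opioid receptor HEK293 cells; Dosing: single-point compound dosing; Measured by: Fluo4 Ca2+ flux fluorescence; Read-out basis: per-well B score of integrated baseline-normalized Fluo4 ratio.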
TRPC4 PAM = positive allosteric modulators of TRPC4, primary screen, cell-based, mouse TRPC4beta, HEK293 mu-opioid, Fluo-4 calcium | Short transient receptor potential channel 4 (Mus musculus), Q9QUQ5 | 0.42% of 310,000 active | B-score at 10 µM | AID 2227, 2009 | DAMGO EC20, Fluo-4 Ca2+ flux; stronger effect = higher value;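 active = B-score of calcium response area above 5 SD of library B-scores, with initial fluorescence ratio within 5 SD of library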;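 note: B-score of integrated fluorescence ratio over time as area under calcium response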
TRPC4 sel inh 2 = second selectivity test of TRPC6 inhibitors: effect on mouse TRPC4; HEK293 TRPC4/MOR, membrane potential dye fluorescence; channel activated by saturating DAMGO dose; 42% of 920 active; inhibition, % at 10 µM; AID 2776; shares compounds with TRPC6 inh;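 active = compounds whose fluorescence signal differed from control wells by over 3 SD, either direction, in both duplicate plates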
TRPC4 spec = mouse TRPC4 modulation by TRPC6 hits, confirmation, selectivity assay for TRPC6 inhibitor project, cell-based, HEK293 TRPC4/mu-opioid, membrane potential dye; shares compounds with TRPC6 inh; membrane potential fluorescence; activity change, negative = inhibition, % at 10 µM; 61% of 920 active;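 active = rise or fall in signal beyond 3 SD of buffer-only wells in both replicate plates, either sign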;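 note: integrated kinetic ratio of fluorescence range over baseline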
HEK293 MPD ctr 2-1 = nonspecific membrane potential effects, parental HEK293, confirmation, counter-screen for TRPC6 inhibitor project, cell-based, second counter screen; 31% of 920 active; signal change vs control, % at 10 µM; parental HEK293 membrane potential dye fluorescence; maximal acetylcholine challenge after compound addition; shares compounds with TRPC6 inh; AID 2779, 2010;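 active = membrane potential signal moving either way by over 3 SD of the maximum-effect control, in both duplicate plates, meaning non-specific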
HEK293 MPD ctr-1 = membrane potential modulation in parental HEK293, confirmation, counter-screen for TRPC6 inhibitor project, cell-based | membrane potential signal change, % at 10 µM | 60% of 920 active | AID 2780, 2010 | shares compounds with TRPC6 inh | parental HEK293 membrane potential dye fluorescence;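 active = membrane potential signal shifting up or down by more than 3 SD of buffer-only wells, on both duplicate plates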
HEK293 MPD ctr-2 = parental HEK293 membrane potential modulation, confirmation, counter-screen for TRPC6 modulator project, cell-based. shares compounds with TRPC6 inh. membrane potential dye fluorescence. membrane potential signal change, % at 10 µM. 51% of 2,400 active. AID 488924, 2010;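 active = membrane potential signal moves up or down beyond 5 SD from buffer-only wells, on both duplicate plates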
HEK293 MPD ctr 2-2 = second counter-screen for TRPC6 modulators: effect in parental HEK293 cells; shares compounds with TRPC6 inh; membrane potential dye fluorescence; after compound, maximal acetylcholine stimulation; inhibition, % at 10 µM; 14% of 2,400 active;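 active = membrane potential signal drops by more than 5 SD from the mean control signal, in both duplicate plates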;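 note: plate controls were acetylcholine ECmax control wells for no effect and buffer only wells for full effect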
TRPC4 ctr mod = TRPC4 modulation by TRPC6 hit compounds, confirmation, selectivity assay for TRPC6 modulator project, cell-based, HEK293 TRPC4/mu-opioid, membrane potential dye, mouse; AID 488927, 2010; 69% of 2,400 active; shares compounds with TRPC6 inh; membrane potential fluorescence; percent change from control (negative = decrease, positive = increase), % at 10 µM;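 active = membrane potential signal moved up or down beyond 5 SD of buffer control wells, in both duplicate plates, actives on both sides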;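 note: plate controls were assay buffer wells for no effect and DAMGO maximal-effect wells for full effect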
TRPC4/MOR inh 2 = second check of whether TRPC6 modulators also affect mouse TRPC4; shares compounds with TRPC6 inh; AID 488928; HEK293 TRPC4/mu-opioid, membrane potential dye fluorescence; stimulated with maximal-effect DAMGO; inhibition, % at 10 µM; 55% of 2,400 active;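 active = drop in membrane potential signal beyond 5 SD of the control wells in both duplicate plates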;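 note: TRPC4 counter screen for TRPC6 hits run under conditions tuned for TRPC6 not TRPC4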
TRPC6 inh conf = mouse TRPC6 channel inhibitors, confirmation, HEK293 cells, membrane potential dye, duplicate. shares compounds with TRPC6 inh. ACh-evoked depolarization. AID 488960, 2010. 43% of 3,300 active. inhibition, % at 10 µM;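 active = fluorescence ratio falls more than 5 SD below the full-stimulation control mean, in both duplicate runs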;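 note: integrated fluorescence ratio of peak minus minimum over baseline after agonist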
TRPC6 act confirm = mouse TRPC6 channel activators, confirmation, HEK293 cells, membrane potential dye, duplicate | shares compounds with TRPC6 inh | HEK293-TRPC6 membrane potential dye fluorescence, FDSS | activation, % at 10 µM | 11% of 2,800 active;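 active = ratio signal rise beyond 5 SD above unstimulated control wells' mean, seen in both duplicate runs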;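 note: plate controls were buffer EC0 wells for no effect and acetylcholine ECmax response for full effect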
Starred values were filed as active, the others as inactive; i = inactive; . = no result shown.

SMILES	TRPC6 inh	TRPC6 activator	TRPC4 act	TRPC4 block	TRPC4 PAM	HEK293 MPD ctr-2	HEK293 MPD ctr 2-2	TRPC4 ctr mod	TRPC4/MOR inh 2	TRPC6 inh conf	TRPC6 act confirm	others
CCC(=O)N1CCc2cc(Br)cc(S(=O)(=O)N(C)c3ccc(OC)cc3)c21	i	i	i	i	i	.	.	.	.	.	.
CC(NC(=O)c1ccco1)C(c1cccs1)N1CCN(c2ccc(F)cc2)CC1 (stereo not drawn)	i	i	i	i	i	.	.	.	.	.	.
COc1ccc2c(c1)C(C)=CC(C)(C)N2S(=O)(=O)c1ccc(NC(C)=O)cc1	i	13.8*	i	i	i	i	i	10.5%*	i	i	i
O=C(N/N=C/c1cccnc1)c1ccc([N+](=O)[O-])cc1	-5.28*	i	i	i	i	-195.5%*	i	-36.0%*	29.5%*	i	i
CCOc1ccccc1C(C(=O)NC1CCCC1)N(Cc1ccco1)C(=O)CNC(=O)c1ccco1 (stereo not drawn)	i	13.7*	i	i	i	350.0%*	90.5%*	78.0%*	i	.	149.5%*
Cc1nnc(SC(C(=O)Nc2ccc(Cl)c([N+](=O)[O-])c2)c2ccccc2)[nH]c1=O (stereo not drawn)	i	i	i	i	i	.	.	.	.	.	.
Cc1cccc(OCC(O)Cn2c(N3CCCCC3)nc3c2c(=O)n(C)c(=O)n3C)c1 (stereo not drawn)	-6.08*	i	i	i	i	i	i	8.0%*	i	80.0%*	.
Cc1ccc(-c2nc(NCCN(C)C)c3ccccc3n2)cc1	i	i	i	i	i	.	.	.	.	.	.
CC1(C)CC(=O)C(C=NCCc2ccc(O)cc2)=C(O)C1	i	i	i	i	i	.	.	.	.	.	.
O=C(CCCN1CCC(c2ccccc2)C1)c1ccc2c(c1)OCCO2 (stereo not drawn)	-6.5*	i	i	i	i	111.5%*	i	i	77.0%*	67.5%*	.
COCCn1c(-c2ccc(OC)cc2)cnc1SCC(=O)Nc1cccc2ccccc12	i	i	i	i	i	.	.	.	.	.	.
CCC(C)N(CCNC(=O)CC1Oc2ccccc2NC1=O)C1CCCCC1 (stereo not drawn)	-8.02*	i	i	i	i	.	.	.	.	59.6%*	.	TRPC4 sel inh 2=i;TRPC4 spec=19.0%*;HEK293 MPD ctr 2-1=i;HEK293 MPD ctr-1=11.4%*
CC(C)(C)c1ccc(Cn2c(=N)n(CC(O)c3ccco3)c3ccccc32)cc1 (stereo not drawn)	-7.3*	i	i	i	i	.	.	.	.	66.7%*	i	TRPC4 sel inh 2=37.0%*;TRPC4 spec=11.0%*;HEK293 MPD ctr 2-1=i;HEK293 MPD ctr-1=8.7%*
Fc1ccc(CSc2nnc(-c3cccs3)o2)cc1	-7.43*	i	i	i	i	.	.	.	.	i	i	TRPC4 sel inh 2=i;TRPC4 spec=i;HEK293 MPD ctr 2-1=i;HEK293 MPD ctr-1=i
CN(C)C=Nc1ncc2c3ccccc3n(Cc3ccccc3)c2c1C#N	i	i	i	i	i	.	.	.	.	.	.
NCCNc1ccc(C(=O)N2c3ccccc3Sc3ccccc32)cc1[N+](=O)[O-]	-6.19*	i	i	i	i	i	i	-10.0%*	59.5%*	54.5%*	i
Cc1ccc(F)cc1NC(=O)N1CCN(c2ccnc3cc(Cl)ccc23)CC1	-5.26*	i	i	i	i	-94.5%*	i	-23.5%*	i	i	i
CCOC(=O)c1cnc2c(C)c(Cl)ccc2c1NCCCN1CCOCC1	i	i	i	i	i	.	.	.	.	.	.
CC(NC(=O)c1ccc(F)cc1)c1ccc2c(c1)CCCC2 (stereo not drawn)	-6.12*	i	i	i	i	i	i	i	i	i	i
CC1CCCN(C(=O)c2ccc(-c3ccccc3Cl)o2)C1 (stereo not drawn)	-5.09*	i	i	i	i	i	i	15.0%*	i	i	.
CCn1cnc2cc(NCc3ccncc3)ccc21	i	i	i	i	i	.	.	.	.	.	.
O=C(Nc1ccc(Cl)c(Cl)c1)c1ccc(Cl)c(Cl)c1	i	i	i	i	i	.	.	.	.	.	.
